This note sets out measurements from ChEMBL document CHEMBL3792386, “Design, Synthesis, and Biological Evaluation of Novel Selenium (Se-NSAID) Molecules as Anticancer Agents” (J Med Chem, 2016).

The source made the active and inactive calls. No cut-off for these calls is given here. Bounds are passed on as bounds.

The test system of assay [1] is HT-29. Description: Antiproliferative activity against human HT-29 cells assessed as reduction in cell viability after 24 hrs by MTT assay. The assay is classed as functional, cell-based. The settings on record: HT-29, 24 h. The gist of the method: (§1)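 3000 cells/well incubated in triplicate with serial concentrations of compound for 24, 48 or 72 h at 37 °C. MTT (5.0 mg/mL solution) added 3 h before the end. Formazan dissolved in DMSO, absorbance read at 570 and 630 nm. Viability normalised to vehicle control. IC50 from non-linear regression (variable slope), mean ± SD of triplicates.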

For assay [2], the system named is UACC-903. Description: Antiproliferative activity against human UACC-903 cells assessed as reduction in cell viability after 48 hrs by MTT assay. The assay is classed as functional, cell-based. The settings on record: UACC-903, 48 h. The gist of the method: as §1
The test system of assay [3] is MDA-MB-231. Put plainly: Antiproliferative activity against human MDA-MB-231 cells assessed as reduction in cell viability after 72 hrs by MTT assay. As to conditions: MDA-MB-231, 72 h. It is filed as functional, cell-based. A digest of the protocol:
as §1

The test system of assay [4] is HT-29. Put plainly: Antiproliferative activity against human HT-29 cells assessed as reduction in cell viability after 48 hrs by MTT assay. The assay is classed as functional, cell-based. As to conditions: HT-29, 48 h. The gist of the method:
as §1

Assay [5] is described as follows: Antiproliferative activity against human PANC1 cells assessed as reduction in cell viability after 72 hrs by MTT assay. It is filed as functional, cell-based. The settings on record: PANC-1, 72 h. The gist of the method: as §1
Assay [6] in a line: Antiproliferative activity against human PANC1 cells assessed as reduction in cell viability after 24 hrs by MTT assay. It is filed as functional, cell-based. As to conditions: PANC-1, 24 h. A digest of the protocol:
as §1

Assay [7] concerns MDA-MB-231. Description: Antiproliferative activity against human MDA-MB-231 cells assessed as reduction in cell viability after 48 hrs by MTT assay. The assay is classed as functional, cell-based. As to conditions: MDA-MB-231, 48 h. A digest of the protocol: as §1
For assay [8], the system named is HT-29. Description: Antiproliferative activity against human HT-29 cells assessed as reduction in cell viability after 72 hrs by MTT assay. It is filed as functional, cell-based. As to conditions: HT-29, 72 h. The gist of the method:
as §1

Assay [9] concerns UACC-903. Description: Antiproliferative activity against human UACC-903 cells assessed as reduction in cell viability after 72 hrs by MTT assay. The assay is classed as functional, cell-based. The settings on record: UACC-903, 72 h. The gist of the method:
as §1

In assay [10] the test system is UACC-903. Put plainly: Antiproliferative activity against human UACC-903 cells assessed as reduction in cell viability after 24 hrs by MTT assay. As to conditions: UACC-903, 24 h. The assay is classed as functional, cell-based. A digest of the protocol:
as §1

In assay [11] the test system is MDA-MB-231. Put plainly: Antiproliferative activity against human MDA-MB-231 cells assessed as reduction in cell viability after 24 hrs by MTT assay. The assay is classed as functional, cell-based. The settings on record: MDA-MB-231, 24 h. The gist of the method:
as §1

Assay [12] can be described thus: Antiproliferative activity against human PANC1 cells assessed as reduction in cell viability after 48 hrs by MTT assay. It is filed as functional, cell-based. The settings on record: PANC-1, 48 h. The gist of the method: as §1
For assay [13], the system named is HCT-116. Put plainly: Cytotoxicity against human HCT116 cells assessed as reduction in cell viability after 48 hrs MTT assay. The assay is classed as functional, cell-based. The gist of the method:
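Cells (HCT116, nHDF in serum-free fibroblast medium with growth kit, or MEFs) exposed to increasing compound concentrations for 48 h at 37 °C. Viability read by MTT: 3000 cells/well, triplicate, MTT 3 h before end, formazan in DMSO, absorbance 570/630 nm. Mean ± SD.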

Assay [14] deals with HCT-116. Put plainly: Induction of cell death in human HCT116 cells at 1 mM after 24 hrs by ethidium bromide staining-based fluorescence microscopy. It is filed as functional. The gist of the method: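 HCT116 cells were exposed for 24 h with a DMSO vehicle comparison, then trypsinized and stained with calcein-AM (live, esterase activity) and ethidium homodimer-1 (dead, lost membrane integrity). Fluorescence microscopy was done at 20X, and the percentage of dead cells was calculated as mean ±SD.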

Consider `CC(=O)Oc1ccccc1C(=O)[Se]CC[Se]C(=O)c1ccccc1OC(C)=O`, for which the 50% inhibitory concentration (IC50) in [1] was 18.6 µM; in assay [2], 3.6 µM; in [3], 7.6 µM; in assay [4] it was 3.5 µM; in assay [5] it was 3.4 µM; in assay [6], 33.4 µM. The half-maximal inhibitory concentration (IC50) in assay [7] was determined as 11 µM; in assay [8], 5.5 µM; in assay [9], 3 µM; in assay [10] it was 17.2 µM; in assay [11], 18.6 µM; in assay [12] it was 13.5 µM.
On to `CC(=O)Oc1ccccc1C(=O)[Se]CCBr`, for which the IC50 in assay [1] is 28.5 µM; in assay [2], 19.4 µM; in assay [3], 8.7 µM; in assay [4], 27.7 µM; in [5] it was more than 50 µM; in assay [6], 39.3 µM. The IC50 in [7] was 18.7 µM; in assay [8], 19.3 µM; in assay [9] it was 10.2 µM; in assay [10], 22.7 µM; in assay [11], 23.7 µM; in assay [12], more than 50 µM.
In the case of `COc1ccc2cc([C@H](C)C(=O)NCC[Se]C#N)ccc2c1`, the IC50 in [1], in assay [2], in assay [3], in assay [4], in assay [5] and in assay [6] was more than 50 µM throughout. Further, the 50% inhibitory concentration (IC50) in assay [7], in assay [8], in assay [9], in [10], in assay [11] and in assay [12] was more than 50 µM each time.
`COc1ccc2cc([C@H](C)C(=O)O)ccc2c1` [NAPROXEN]: the IC50 in assay [1], in [2], in assay [3], in [4], in assay [5] and in [6] was more than 50 µM each time. Further, the IC50 in assay [7], in assay [8], in [9], in [10], in [11] and in assay [12] was more than 50 µM throughout.
Consider `CC(C)Cc1ccc(C(C)C(=O)O)cc1` (stereo not given) [IBUPROFEN], for which the IC50 in assay [1], in assay [2], in [3], in [4], in assay [5] and in assay [6] was more than 50 µM each time. Further, the IC50 in assay [7], in assay [8], in assay [9], in [10], in [11] and in [12] was more than 50 µM in each case.
Take `CC(=O)Oc1ccccc1C(=O)OCC[Se]C#N`: the IC50 stood at 10.2 µM in assay [1]; 14.5 µM in [2]; 34.3 µM in assay [3]; 30.9 µM in assay [4]; 15.1 µM in [5]; 38.7 µM in assay [6]. The IC50 in assay [7] is 23.8 µM; in assay [8], 20.2 µM; in assay [9], 17.6 µM; in assay [10] it was 33.9 µM; in assay [11] it was more than 50 µM; in assay [12], 36.1 µM.
As for `CC(=O)Oc1ccccc1C(=O)[Se]CC[Se]C#N`, the IC50 in [1] was more than 50 µM; in assay [2], 15.8 µM; in assay [3] it was 18.6 µM; in [4] it was 27.5 µM; in assay [5] it was 9.6 µM; in [6], more than 50 µM. Besides, the IC50 in assay [7] was 34.2 µM; in [8], 17.7 µM; in assay [9] it was 12.7 µM; in assay [10], more than 50 µM; in assay [11], more than 50 µM; in assay [12], 18.9 µM.
Take `C[Se]CC(NC(=O)c1ccccc1OC(C)=O)C(=O)O` (stereo not given): the IC50 was more than 50 µM in assay [1]; more than 50 µM in [2]; more than 50 µM in [3]; more than 50 µM in [4]; 27.6 µM in assay [5]; more than 50 µM in [6]. Also, the IC50 in [7] is more than 50 µM; in [8], more than 50 µM; in assay [9], more than 50 µM; in [10], more than 50 µM; in [11], more than 50 µM; in assay [12], 26.1 µM.
For `O=c1[nH]cc(F)c(=O)[nH]1`, the outcome in assay [13] was Active.
Consider `CC(=O)Oc1ccccc1C(=O)NCCSC#N`, for which the half-maximal inhibitory concentration (IC50) was more than 50 µM in [1]; more than 50 µM in assay [2]; more than 50 µM in assay [3]; more than 50 µM in assay [4]; 8.7 µM in [5]; more than 50 µM in [6]. In addition, the IC50 in assay [7] is more than 50 µM; in assay [8], more than 50 µM; in assay [9] it was more than 50 µM; in assay [10], more than 50 µM; in assay [11], more than 50 µM; in assay [12] it was 17.7 µM.
With `CC(C)Cc1ccc(C(C)C(=O)NCC[Se]C#N)cc1` (stereo not given), the IC50 in [1], in assay [2], in assay [3], in assay [4], in [5] and in assay [6] was more than 50 µM each time. In addition, the IC50 in assay [7], in assay [8], in assay [9], in [10], in [11] and in assay [12] was more than 50 µM in each case.
Take `CC(=O)Oc1ccccc1C(=O)O` [ASPIRIN]: the IC50 in assay [1], in assay [2], in assay [3], in [4], in [5] and in assay [6] was more than 50 µM in each case. Moreover, the IC50 in [7], in assay [8], in [9], in assay [10], in [11] and in [12] was more than 50 µM throughout. In addition, the outcome in [13] was Active. Besides, the outcome in assay [14] was inactive.
